Experimental data published in ChEMBL document CHEMBL1124970, “New leupeptin analogues: synthesis and inhibition data” (J Med Chem, 1990).
pIC50: −log10 of the molar value. Where a SMILES comes first, the peptide text is derived from it. [ ]: non-standard residue; d: D form. The star is where a group is joined. Orn = NCCC[C@H](N)C(=O)O; Cbz = O=C(OCc1ccccc1)*

Legend:
Serine protease 1 [1] = molecular target: T1, Serine protease 1 (Homo sapiens, UniProt P07477); experiment: Evaluated for the inhibition of trypsin
T1 sequence (P07477 whole entry): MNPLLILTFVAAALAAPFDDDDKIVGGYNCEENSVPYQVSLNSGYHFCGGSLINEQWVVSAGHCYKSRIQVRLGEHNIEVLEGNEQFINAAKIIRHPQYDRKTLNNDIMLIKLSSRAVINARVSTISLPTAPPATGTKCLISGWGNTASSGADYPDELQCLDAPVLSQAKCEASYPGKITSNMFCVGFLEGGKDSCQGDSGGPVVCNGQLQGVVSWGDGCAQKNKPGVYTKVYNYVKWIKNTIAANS
Method in brief: (§1)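 Trypsin (0.01 g/L stock in 0.001 N HCl) in 0.046 M Tris with 0.0115 M CaCl2, pH 8.1, inhibitor in 1% DMSO/water, 37 °C. Tosyl-L-arginine methyl ester (0.01 M stock) added, 2 min incubation, A247 change read over 10 min. Each inhibitor level run four times, five or more levels; IC50 from % inhibition plotted against log concentration.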

Plasminogen [2] = molecular target: T2, Plasminogen (Rattus norvegicus, UniProt Q01177); experiment: Inhibition of plasmin
T2 sequence (Q01177 97-581 limits assumed): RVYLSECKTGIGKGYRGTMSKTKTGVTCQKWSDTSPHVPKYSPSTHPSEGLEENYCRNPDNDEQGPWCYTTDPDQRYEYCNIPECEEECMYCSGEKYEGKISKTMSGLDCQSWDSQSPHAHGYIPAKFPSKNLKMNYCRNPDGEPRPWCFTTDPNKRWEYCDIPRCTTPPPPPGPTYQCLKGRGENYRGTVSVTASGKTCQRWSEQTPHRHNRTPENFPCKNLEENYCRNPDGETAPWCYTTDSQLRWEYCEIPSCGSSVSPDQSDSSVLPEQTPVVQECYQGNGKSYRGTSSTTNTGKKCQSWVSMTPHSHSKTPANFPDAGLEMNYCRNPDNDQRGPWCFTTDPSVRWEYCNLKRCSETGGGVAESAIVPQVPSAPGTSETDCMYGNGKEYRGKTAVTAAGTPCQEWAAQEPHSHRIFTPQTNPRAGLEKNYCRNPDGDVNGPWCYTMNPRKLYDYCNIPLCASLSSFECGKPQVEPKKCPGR
T2 sequence (Q01177 582-812 limits assumed): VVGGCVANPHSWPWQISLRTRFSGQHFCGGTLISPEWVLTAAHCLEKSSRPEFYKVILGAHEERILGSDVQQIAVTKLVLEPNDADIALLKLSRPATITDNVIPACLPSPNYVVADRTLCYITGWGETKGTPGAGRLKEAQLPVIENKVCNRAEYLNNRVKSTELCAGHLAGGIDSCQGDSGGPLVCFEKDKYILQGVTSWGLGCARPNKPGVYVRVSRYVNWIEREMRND
Method in brief: (§2)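 Plasmin (0.25 casein units/mL stock, in 50% glycerol/2 mM HCl with 5 g/L carbowax) in 0.5 M Tris pH 8.0 with 0.12 M NaCl, inhibitor added in 1% DMSO/water, 37 °C. D-Val-Leu-Lys p-nitroanilide (3.35 mM stock) added, 1 min incubation, then A405 change followed over 10 min. Four runs at ≥5 inhibitor concentrations; % inhibition vs log[I] gives IC50.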

Kallikrein-1 = Kallikrein-1 (Homo sapiens, UniProt P06870); experiment: Inhibition of Kallikrein proteolytic enzyme
Chain of Kallikrein-1 (P06870 whole entry): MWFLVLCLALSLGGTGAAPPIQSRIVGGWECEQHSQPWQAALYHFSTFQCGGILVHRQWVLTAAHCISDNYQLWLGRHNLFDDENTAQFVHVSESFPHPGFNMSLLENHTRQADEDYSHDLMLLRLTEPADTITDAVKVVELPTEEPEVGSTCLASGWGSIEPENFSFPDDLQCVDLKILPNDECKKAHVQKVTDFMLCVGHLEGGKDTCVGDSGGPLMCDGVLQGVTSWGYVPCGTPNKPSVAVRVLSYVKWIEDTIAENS
Method in brief: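 Human urinary kallikrein (0.3 units/mL stock) at 37 °C in 0.46 M Tris pH 8.0 containing 0.0115 M NaCl, inhibitor in 1% DMSO/water. Benzoylarginine ethyl ester (0.5 mM stock) substrate, 2 min incubation, absorbance change at 253 nm over 10 min. Quadruplicate measurements at ≥5 inhibitor concentrations; IC50 read from % inhibition vs log inhibitor concentration.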

Serine protease 1 [3] = molecular target: T1, Serine protease 1; experiment: Evaluated for the inhibition of trypsin.(no inhibition at 400 uM); method in brief: as §1
Plasminogen [4] = molecular target: T2, Plasminogen; experiment: Evaluated for the inhibition of plasmin.(no inhibition at 400 uM); method in brief: as §2
Plasminogen [5] = molecular target: T2, Plasminogen; experiment: Evaluated for the inhibition of plasmin.( no inhibition at 400 uM); method in brief: as §2

Compound: CC(C)C[C@H](NC(=O)OCc1ccccc1)C(=O)N[C@@H](CC(C)C)C(=O)N[C@H](C=O)CCCN=C(N)N
- pIC50 (Serine protease 1 [1]): 3.79
- pIC50 (Plasminogen [2]): 3.89
- pIC50 (Kallikrein-1): 4.44

Compound: CC(C)C[C@H](NC(=O)OCc1ccccc1)C(=O)N[C@@H](CC(C)C)C(=O)N[C@H](C=O)CCCCN (Cbz-Leu-Leu-Lys-aldehyde)
- pIC50 (Serine protease 1 [1]): 3.71
- pIC50 (Plasminogen [2]): 3.74
- pIC50 (Kallikrein-1): 4.72

Compound: CC(C)C[C@H](NC(=O)OCc1ccccc1)C(=O)N[C@@H](CC(C)C)C(=O)N[C@H](C=O)CCCN (Cbz-Leu-Leu-[Orn]-aldehyde)
- pIC50 (Serine protease 1 [3]): < 3.40
- pIC50 (Plasminogen [4]): < 3.40
- pIC50 (Kallikrein-1): 4.53

Compound: CC(C)C[C@H](NC(=O)OCc1ccccc1)C(=O)N[C@@H](Cc1ccccc1)C(=O)N[C@H](C=O)CCCN=C(N)N (Cbz-Leu-Phe-Arg-aldehyde)
- pIC50 (Serine protease 1 [1]): 3.97
- pIC50 (Plasminogen [2]): 4.10
- pIC50 (Kallikrein-1): 4.48

Compound: CC(C)C[C@H](NC(=O)OCc1ccccc1)C(=O)N[C@@H](Cc1ccccc1)C(=O)N[C@H](C=O)CCCCN (Cbz-Leu-Phe-Lys-aldehyde)
- pIC50 (Plasminogen [2]): 4.33
- pIC50 (Serine protease 1 [3]): < 3.40
- pIC50 (Kallikrein-1): 4.69

Compound: CC(C)C[C@H](NC(=O)OCc1ccccc1)C(=O)N[C@@H](Cc1ccccc1)C(=O)N[C@H](C=O)CCCN (Cbz-Leu-Phe-[Orn]-aldehyde)
- pIC50 (Serine protease 1 [3]): < 3.40
- pIC50 (Kallikrein-1): 4.08
- pIC50 (Plasminogen [5]): < 3.40

Compound: CC(C)C[C@H](NC(=O)OCc1ccccc1)C(=O)N[C@H](C(=O)N[C@H](C=O)CCCN=C(N)N)C(C)C (Cbz-Leu-Val-Arg-aldehyde)
- pIC50 (Serine protease 1 [1]): 4.09
- pIC50 (Plasminogen [2]): 4.99
- pIC50 (Kallikrein-1): 4.95

Compound: CC(C)C[C@H](NC(=O)OCc1ccccc1)C(=O)N[C@H](C(=O)N[C@H](C=O)CCCCN)C(C)C (Cbz-Leu-Val-Lys-aldehyde)
- pIC50 (Plasminogen [2]): 4.73
- pIC50 (Serine protease 1 [3]): < 3.40
- pIC50 (Kallikrein-1): 4.83

Compound: CC(C)C[C@H](NC(=O)OCc1ccccc1)C(=O)N[C@H](C(=O)N[C@H](C=O)CCCN)C(C)C (Cbz-Leu-Val-[Orn]-aldehyde)
- pIC50 (Plasminogen [2]): 3.36
- pIC50 (Serine protease 1 [3]): < 3.40
- pIC50 (Kallikrein-1): 4.27

Compound: CC(C)C[C@H](NC(=O)[C@H](Cc1ccccc1)NC(=O)OCc1ccccc1)C(=O)N[C@H](C=O)CCCN=C(N)N (Cbz-Phe-Leu-Arg-aldehyde)
- pIC50 (Serine protease 1 [1]): 4.34
- pIC50 (Plasminogen [2]): 4.99
- pIC50 (Kallikrein-1): 4.59

Compound: CC(C)C[C@H](NC(=O)[C@H](Cc1ccccc1)NC(=O)OCc1ccccc1)C(=O)N[C@H](C=O)CCCCN (Cbz-Phe-Leu-Lys-aldehyde)
- pIC50 (Plasminogen [2]): 5.05
- pIC50 (Serine protease 1 [3]): < 3.40
- pIC50 (Kallikrein-1): 4.59

Compound: CC(C)C[C@H](NC(=O)[C@H](Cc1ccccc1)NC(=O)OCc1ccccc1)C(=O)N[C@H](C=O)CCCN (Cbz-Phe-Leu-[Orn]-aldehyde)
- pIC50 (Plasminogen [2]): 3.62
- pIC50 (Serine protease 1 [3]): < 3.40
- pIC50 (Kallikrein-1): 3.95
